# Results reported in PubChem BioAssay.
# The source made the active and inactive calls.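 The calls were made as follows, unless noted: active = current rise at least 3 SD above the untreated control mean in each of two repeat wells; inactive = the rest.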
# Biological target: Potassium voltage-gated channel subfamily KQT member 2 (Rattus norvegicus) (UniProt O88943)
# Assay: KCNQ2 thallium flux enhancement – KCNQ2-CHO-K1 cells, selectivity assay for KCNQ1 potentiator project (AID 493009;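 active = mean duplicate potentiation above the buffer control mean plus 5 SD of buffer wells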;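 also: assay conditions were tuned for KCNQ1 rather than KCNQ2 modulators; signal is max minus min fluorescence divided by baseline after thallium stimulus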)
# Conditions: FluxOR thallium flux fluorescence, at 10 µM; hits give high values, scaled: buffer 0, activator control 100
# Chain of Potassium voltage-gated channel subfamily KQT member 2 (Rattus norvegicus) (O88943 whole entry, looked up): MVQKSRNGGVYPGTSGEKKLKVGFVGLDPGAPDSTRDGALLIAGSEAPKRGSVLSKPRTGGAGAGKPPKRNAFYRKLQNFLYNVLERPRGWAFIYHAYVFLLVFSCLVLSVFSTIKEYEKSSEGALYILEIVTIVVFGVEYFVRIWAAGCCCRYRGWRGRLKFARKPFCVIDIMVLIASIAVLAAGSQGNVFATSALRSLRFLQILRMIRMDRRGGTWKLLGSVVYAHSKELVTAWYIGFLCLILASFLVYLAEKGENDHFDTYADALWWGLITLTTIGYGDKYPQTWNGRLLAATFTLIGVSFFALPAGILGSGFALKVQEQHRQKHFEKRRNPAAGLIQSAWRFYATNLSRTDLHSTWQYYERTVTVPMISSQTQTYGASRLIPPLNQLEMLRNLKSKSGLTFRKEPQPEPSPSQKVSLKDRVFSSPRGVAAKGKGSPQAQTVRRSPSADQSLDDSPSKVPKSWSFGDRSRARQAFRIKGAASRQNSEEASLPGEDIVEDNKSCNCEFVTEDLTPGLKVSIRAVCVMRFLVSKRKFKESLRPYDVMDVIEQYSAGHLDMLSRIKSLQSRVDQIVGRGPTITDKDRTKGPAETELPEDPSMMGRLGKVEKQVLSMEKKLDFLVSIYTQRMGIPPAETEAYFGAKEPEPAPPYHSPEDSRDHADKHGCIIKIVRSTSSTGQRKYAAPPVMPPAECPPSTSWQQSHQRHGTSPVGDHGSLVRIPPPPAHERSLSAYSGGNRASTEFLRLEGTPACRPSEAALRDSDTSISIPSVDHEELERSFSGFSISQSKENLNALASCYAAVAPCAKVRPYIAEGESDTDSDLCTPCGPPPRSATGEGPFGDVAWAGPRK
Structure (SMILES),outcome,potentiation
Cc1ccc(CCNC(=O)C2CC(c3cccc(F)c3)=NO2)cc1 (stereo not given),inactive,
CCCCn1c(=O)[nH]c(=O)c2c1nc(Cn1ncc(Cl)c(Cl)c1=O)n2CCC,inactive,
S=C(NN=C1CCCCCC1)Nc1ccc(Cl)cc1,inactive,
COc1cc2c(cc1NC(=O)CSc1nnc(COc3ccc(Cl)cc3)n1C)oc1ccccc12,inactive,
Cc1ccc(O)c(NC(=S)NC(=O)Cc2ccc(Cl)cc2)c1,,154% (active)

# Biological target: Potassium voltage-gated channel subfamily KQT member 1 (Homo sapiens) (UniProt P51787)
# Assay: KCNQ1 activators by electrophysiology – IonWorks patch clamp, KCNQ1-CHO cells, orthogonal assay for KCNQ1 potentiator project, confirmation (AID 493184)
# Conditions: automated patch clamp current, at 10 µM; hits give high values
# Outline: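 Test system: KCNQ1-expressing CHO cells. Medium: pH 7.4 external bath. Probe or stimulus: voltage step from -90 mV holding to +40 mV, 2,000 ms. Compound: 10 µM final, single point. Detection: automated perforated-patch electrophysiology. Read-out: percent current increase versus pre-compound level. Repeats: two replicates.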
# Chain of Potassium voltage-gated channel subfamily KQT member 1 (Homo sapiens) (P51787 whole entry, looked up): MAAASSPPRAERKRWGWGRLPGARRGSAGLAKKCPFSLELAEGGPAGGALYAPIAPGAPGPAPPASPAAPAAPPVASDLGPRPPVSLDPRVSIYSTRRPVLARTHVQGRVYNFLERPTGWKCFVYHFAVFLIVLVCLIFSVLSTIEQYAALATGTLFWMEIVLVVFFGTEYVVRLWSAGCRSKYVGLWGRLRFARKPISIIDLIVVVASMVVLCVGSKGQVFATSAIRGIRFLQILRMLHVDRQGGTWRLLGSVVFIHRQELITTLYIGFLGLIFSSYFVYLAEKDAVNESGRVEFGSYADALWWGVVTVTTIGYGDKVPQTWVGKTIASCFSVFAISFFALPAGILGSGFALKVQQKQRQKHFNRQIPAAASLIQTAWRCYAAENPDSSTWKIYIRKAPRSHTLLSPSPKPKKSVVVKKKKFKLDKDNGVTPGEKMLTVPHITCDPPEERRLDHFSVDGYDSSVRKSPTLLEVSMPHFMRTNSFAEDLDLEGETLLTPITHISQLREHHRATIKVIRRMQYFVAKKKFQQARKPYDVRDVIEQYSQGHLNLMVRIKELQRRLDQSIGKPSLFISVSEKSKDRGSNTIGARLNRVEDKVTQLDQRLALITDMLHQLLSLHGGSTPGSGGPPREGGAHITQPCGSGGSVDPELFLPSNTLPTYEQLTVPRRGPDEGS
row,Structure (SMILES),outcome
1,CCCn1c(SCC(=O)Nc2cccc(NC(C)=O)c2)nnc1C(C)C,inactive
2,CSc1cccc(NC(=O)CN2C(=O)c3ccccc3S2(=O)=O)c1,inactive
3,COC(=O)C1CCN(C(=O)Nc2ccc(OC)cc2)CC1,inactive
4,CC(=O)n1cc(N(C(=O)CCl)c2ccc(C)cc2)c2ccccc21,inactive
5,Cn1c(=O)c2c(ncn2CC(=O)OCC(=O)Nc2cc(Cl)ccc2Cl)n(C)c1=O,inactive
6,CCOC(=O)C1CCN(C(=O)COC(=O)c2cc(-c3cccs3)nn2-c2ccccc2)CC1,inactive
7,Cc1cc(N2CCOCC2)nc(SCC(=O)c2ccc(Cl)cc2)n1,inactive
8,CCOc1cc(S(=O)(=O)Nc2ccc(Cl)cn2)ccc1Cl,inactive
9,Cc1cc(OC(=O)c2cc(Cl)ccc2Cl)c([N+](=O)[O-])c(=O)[nH]1,inactive
10,S=c1[nH]c2ccccc2c2ccccc12,inactive
11,O=C(N1CCOCC1)N1CCC(n2nnc3ccccc32)CC1,inactive
12,COC(=O)c1ccc(CNC(=O)CSc2nc3sc(C)c(C)c3c(=O)n2C)o1,inactive
13,Cc1ccc(CCNC(=O)C2CC(c3cccc(F)c3)=NO2)cc1 (stereo not given),inactive
14,CC1CN(C(=O)C2CC(=O)N(c3ccc(Cl)cc3)C2)CC(C)O1 (stereo not given),inactive
15,CCCCn1c(=O)[nH]c(=O)c2c1nc(Cn1ncc(Cl)c(Cl)c1=O)n2CCC,inactive
16,O=C(NC(=S)Nc1ccc(Br)cn1)c1cccs1,inactive
17,S=C(NN=C1CCCCCC1)Nc1ccc(Cl)cc1,inactive
18,COC(=O)c1ccc(CSc2nnc(SCc3ccc(C(=O)OC)o3)s2)o1,inactive
19,CCc1ccc(NC(=O)C2CCN(C(=O)[C@@H]3Cc4ccccc4CN3)CC2)cc1,inactive
20,CN(C(=S)NC(=O)c1ccc(F)cc1)C1CCCCC1,inactive

row,Structure (SMILES),outcome
1,CNCCC=C1c2ccccc2CCc2ccccc21,inactive
2,Cc1ccc(C)c(NC(=S)NNC(=O)c2csc(C(C)C)c2)c1,inactive
3,N#Cc1ccc2ccn(CC(=O)NCc3ccccc3)c2c1,inactive
4,COc1cc2c(cc1NC(=O)CSc1nnc(COc3ccc(Cl)cc3)n1C)oc1ccccc12,inactive
5,O=C(CSc1nc(-c2ccccc2)cs1)N1CCc2ccccc21,inactive
6,COc1cccc2c1C(=O)C=C(C)C2=O,inactive
7,CC(CNC(=O)COc1ccccc1)OC(=O)Nc1ccc(Cl)c(Cl)c1 (stereo not given),inactive
8,CC(C)COc1ccc(-c2nn(-c3ccccc3)cc2/C=C2/SC(=S)N(CC(=O)O)C2=O)cc1,inactive
9,Cc1ccc(O)c(NC(=S)NC(=O)Cc2ccc(Cl)cc2)c1,inactive
10,CN(Cc1cccnc1)C(=O)Cc1ccc(NS(=O)(=O)c2cccc(C(F)(F)F)c2)cc1,inactive
11,Cc1cccc(N(CC(=O)NC2CCCC2)C(=O)c2csnn2)c1C,inactive
12,Cc1ccc(-n2c(-c3ccc(Cl)cc3)n[nH]c2=S)c(C)c1,inactive
13,O=C(CCSc1ccccc1)Nc1ccc(S(=O)(=O)Nc2ncccn2)cc1,inactive
14,COCC(=O)NC1CC2CCC(C1)N2C(=S)Nc1ccccc1C(=O)OC (stereo not given),inactive
15,Cc1ccc(NC(=O)Cn2nc(C)c3ccccc3c2=O)c(C)c1,inactive
16,CCCCNC(=O)CNC(=O)c1nn(-c2ccc(OC)cc2OC)c(=O)c2ccccc12,inactive
17,COc1ccc(O)c(C(=O)c2cnn(-c3ccc(Cl)cc3)c2)c1,inactive
18,COC(=O)c1cc(-c2cc(OC)ccc2OC)nc2c1c(=O)n(C)c(=O)n2Cc1ccccc1,inactive
19,O=C(NC(=S)Nc1nc2c(s1)CCCC2)c1ccc(C(=O)c2ccccc2)cc1,inactive
20,Cc1ccc(Nc2c(-c3ccc(C)o3)nc3cnccn23)cc1,inactive

# Biological target: Potassium voltage-gated channel subfamily E member 1 (Homo sapiens) + Potassium voltage-gated channel subfamily KQT member 1 (Homo sapiens) (UniProt P15382+P51787)
# Assay: KCNQ1-E1 channel activation – thallium flux, CHO-K1 KCNQ1/E1 cells, selectivity assay for KCNQ1 potentiator project, confirmation (AID 493186;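 active = mean duplicate activation above the buffer control mean plus 5 SD of those controls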)
# Conditions: FluxOR thallium flux, at 10 µM; hits give high values
# Outline: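 Material: CHO-K1 cells with KCNQ1/E1 / Timing: dye 90 min, compound 20 min, room temperature / Technique: kinetic thallium-sensitive FluxOR dye fluorescence / Read-out: percent activation scaled between buffer and R-L3 ratio signals / Replicates: tested in duplicate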
# Chain of Potassium voltage-gated channel subfamily E member 1 (Homo sapiens) + Potassium voltage-gated channel subfamily KQT member 1 (Homo sapiens) (P51787 whole entry, looked up): as the sequence (P51787 whole entry, looked up) above
row,Structure (SMILES),outcome
1,Cc1ccc(CCNC(=O)C2CC(c3cccc(F)c3)=NO2)cc1 (stereo not given),inactive
2,CCCCn1c(=O)[nH]c(=O)c2c1nc(Cn1ncc(Cl)c(Cl)c1=O)n2CCC,inactive
3,S=C(NN=C1CCCCCC1)Nc1ccc(Cl)cc1,inactive
4,COc1cc2c(cc1NC(=O)CSc1nnc(COc3ccc(Cl)cc3)n1C)oc1ccccc12,inactive
5,Cc1ccc(O)c(NC(=S)NC(=O)Cc2ccc(Cl)cc2)c1,inactive
